# From paper PMC8014925 (ACS Omega, 2021)
# How the values were obtained:
# estrogenic potency = conditions: cited from earlier work
# arylsulfatase = assay: Arylsulfatase inhibition assay; format: biochemical, Helix pomatia; conditions: for type of inhibition of arylsulfatase: Lineweaver–Burk plot; for reversibility of inhibition of arylsulfatase: enzyme activity vs enzyme concentration at four inhibitor concentrations
# β-glucuronidase = assay: β-Glucuronidase inhibition assay; format: biochemical, H. pomatia; conditions: for reversibility of inhibition of β-glucuronidase: enzyme activity vs enzyme concentration at four inhibitor concentrations
# Outline: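 H. pomatia β-glucuronidase (type H-1), stock 10 U/mL in 0.5 M Tris-HCl pH 7.0. Incubated 1 h at 37 °C in 0.1 M phosphate buffer pH 7.0 with pNPG (5 mM stock) and test compound or water control. Stopped with 0.5 M NaOH; pNP read at 400 nm. Final H2O2 1–10,000 μM; NaClO and PAA 1–1000 μM. Triplicates; % inhibition relative to control without test compound.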
compound,measurement,setting,value
"CCCCC(CC)COC(=O)c1ccccc1C(=O)OCC(CC)CCCC (stereo not shown) [DEHP, di-2-(ethylhexyl) phthalate]",estrogenic potency,estrogenic potency,10^–7
"OO [H2O2, hydrogen peroxide]",type of inhibition of arylsulfatase,arylsulfatase,competitive
same,reversibility of inhibition of arylsulfatase,arylsulfatase,reversible
same,inhibition of arylsulfatase under weak alkaline condition (in words),arylsulfatase; pH 8,reduced inhibition
same,differences in the inhibition of arylsulfatase across pH (in words),arylsulfatase; pH range of 5–7,no significant differences
same,inhibition on β-glucuronidase (in words),"β-glucuronidase; pH 7.0, tested 1-10,000 μM",no inhibition
"CC(=O)OO [PAA, peracetic acid]",type of inhibition of arylsulfatase,arylsulfatase,noncompetitive
same,reversibility of inhibition of arylsulfatase,arylsulfatase,reversible
same,inhibition of arylsulfatase at pH 8 (in words),"arylsulfatase; pH 8, concentration below 1 mM",nearly no inhibition
same,type of inhibition of β-glucuronidase,β-glucuronidase; Lineweaver–Burk plot,noncompetitive
same,reversibility of inhibition of β-glucuronidase,β-glucuronidase,reversible
same,maximum inhibition degree on β-glucuronidase,"β-glucuronidase; pH 7.0, tested up to 1000 μM",about 60%
[Cd] [cadmium],estrogenic potency (in words),estrogenic potency,no estrogenic potency at all
OCl [hypochlorite],reversibility of inhibition of arylsulfatase,arylsulfatase,irreversible
same,IC50,"arylsulfatase; read-out: IC50 on arylsulfatase at pH 5.0, pH 5.0",7.64 ± 0.61 µM
same,reversibility of inhibition of β-glucuronidase,β-glucuronidase,irreversible
